Values after ≈ are worked out from the molar mass of the structure shown. Active and inactive are the calls of the source. The calls are words filed in the database; no cut-off is given here.
Columns and labels:
[1] = molecular target: T1, UDP-3-O-acyl-N-acetylglucosamine deacetylase (Pseudomonas aeruginosa (strain ATCC 15692 / PAO1 / 1C / PRS 101 / LMG12228), UniProt P47205); assay: Inhibition of Pseudomonas aeruginosa LpxC using UDP-3-O-(R-hydroxydecanoyl)-N-acetylglucosamine as substrate preincubated for 30 mins followed by substrate addition measured after 20 mins by LC-MS/MS analysis
T1 sequence (P47205 whole entry): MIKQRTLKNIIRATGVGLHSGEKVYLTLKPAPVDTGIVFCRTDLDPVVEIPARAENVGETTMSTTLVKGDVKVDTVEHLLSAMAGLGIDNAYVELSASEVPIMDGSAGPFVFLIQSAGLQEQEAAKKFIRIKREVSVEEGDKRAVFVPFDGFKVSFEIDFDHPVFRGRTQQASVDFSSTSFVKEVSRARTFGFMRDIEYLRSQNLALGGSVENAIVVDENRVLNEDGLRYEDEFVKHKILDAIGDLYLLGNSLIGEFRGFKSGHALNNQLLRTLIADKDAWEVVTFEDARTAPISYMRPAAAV

Pseudomonas aeruginosa [2] = assay: Antibacterial activity against Pseudomonas aeruginosa PAO1 K767 after 18 to 24 hrs; type: functional
Procedure, shortened: (§1)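 Broth MIC per CLSI guidelines in cation-adjusted Mueller Hinton broth. Compounds were dissolved and serially diluted in DMSO (carbapenems in water) before addition to plates. Incubation was at 37 °C for 18−24 h. MIC is the lowest concentration preventing visible growth. MIC50/MIC90 are the concentrations inhibiting 50% or 90% of isolates tested.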

Pseudomonas aeruginosa [3] = assay: Antibacterial activity against mexAB-oprM deficient Pseudomonas aeruginosa K1119 after 18 to 24 hrs; type: functional; procedure, shortened: as §1
Pseudomonas aeruginosa [4] = assay: Antibacterial activity against hypersusceptible Pseudomonas aeruginosa Z61 after 18 to 24 hrs; type: functional; procedure, shortened: as §1
Pseudomonas aeruginosa [5] = assay: Antibacterial activity against Pseudomonas aeruginosa clinical isolate after 18 to 24 hrs; type: functional
Pseudomonas aeruginosa [6] = assay: Antibacterial activity against Pseudomonas aeruginosa NB52001 after 18 to 24 hrs; type: functional; procedure, shortened: as §1
Pseudomonas aeruginosa [7] = assay: Antibacterial activity against Pseudomonas aeruginosa NB52096 after 18 to 24 hrs; type: functional; procedure, shortened: as §1
Acinetobacter baumannii = assay: Antibacterial activity against Acinetobacter baumannii NB48015 after 18 to 24 hrs; type: functional; procedure, shortened: as §1
Alcaligenes = assay: Antibacterial activity against Alcaligenes xylosus NB56002 after 18 to 24 hrs; type: functional; procedure, shortened: as §1
Burkholderia cepacia = assay: Antibacterial activity against Burkholderia cepacia NB49016 after 18 to 24 hrs; type: functional; procedure, shortened: as §1
[8] = test system: Stenotrophomonas maltophilia; assay: Antibacterial activity against Stenotrophomonas maltophilia NB55011 after 18 to 24 hrs; type: functional; procedure, shortened: as §1
Klebsiella aerogenes = assay: Antibacterial activity against Enterobacter aerogenes NB24004 after 18 to 24 hrs; type: functional; procedure, shortened: as §1
Escherichia coli [9] = assay: Antibacterial activity against Escherichia coli NB27047 after 18 to 24 hrs; type: functional; procedure, shortened: as §1
Klebsiella pneumoniae = assay: Antibacterial activity against Klebsiella pneumoniae NB29018 after 18 to 24 hrs; type: functional; procedure, shortened: as §1
Klebsiella oxytoca = assay: Antibacterial activity against Klebsiella oxytoca NB30007 after 18 to 24 hrs; type: functional; procedure, shortened: as §1
Proteus mirabilis = assay: Antibacterial activity against Proteus mirabilis NB32022 after 18 to 24 hrs; type: functional; procedure, shortened: as §1
[10] = Solubility of the compound at pH 6.8 by high throughput screening assay; type: physicochemical; settings: buffer, read-out: solubility
[11] = Cytotoxicity against human K562 cells assessed as reduction in cell viability after 72 hrs by WST1 assay; type: cell-based
Procedure, shortened: (§2)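 Cells were grown and assayed in medium with 10% heat-inactivated FBS and exposed to compound for 72 h. Metabolic activity was read as WST-1 cleavage to formazan at A450, with puromycin as positive control. CC50 (50% reduction in viability) was calculated from dose-response curves.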

[12] = Cytotoxicity against human HepG2 cells assessed as reduction in cell viability after 72 hrs by WST1 assay; type: cell-based; procedure, shortened: as §2
Histone deacetylase 1 = Histone deacetylase 1 (Homo sapiens, UniProt Q13547); assay: Inhibition of human HDAC1
Chain of Histone deacetylase 1 (Q13547 whole entry): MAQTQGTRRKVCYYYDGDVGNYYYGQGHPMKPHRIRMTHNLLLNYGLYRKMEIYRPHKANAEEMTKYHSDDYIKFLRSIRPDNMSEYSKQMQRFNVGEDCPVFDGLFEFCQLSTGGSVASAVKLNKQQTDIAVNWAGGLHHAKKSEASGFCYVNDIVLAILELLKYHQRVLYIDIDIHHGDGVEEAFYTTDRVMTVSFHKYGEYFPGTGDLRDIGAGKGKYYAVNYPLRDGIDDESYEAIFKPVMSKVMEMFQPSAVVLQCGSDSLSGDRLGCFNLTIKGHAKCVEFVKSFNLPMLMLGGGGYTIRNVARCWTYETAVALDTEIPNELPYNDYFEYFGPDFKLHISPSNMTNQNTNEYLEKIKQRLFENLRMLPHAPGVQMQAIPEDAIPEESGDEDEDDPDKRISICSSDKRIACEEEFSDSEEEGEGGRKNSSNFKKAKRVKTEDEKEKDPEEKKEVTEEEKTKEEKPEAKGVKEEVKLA

Histone deacetylase 2 = Histone deacetylase 2 (Homo sapiens, UniProt Q92769); assay: Inhibition of human HDAC2
Chain of Histone deacetylase 2 (Q92769 whole entry): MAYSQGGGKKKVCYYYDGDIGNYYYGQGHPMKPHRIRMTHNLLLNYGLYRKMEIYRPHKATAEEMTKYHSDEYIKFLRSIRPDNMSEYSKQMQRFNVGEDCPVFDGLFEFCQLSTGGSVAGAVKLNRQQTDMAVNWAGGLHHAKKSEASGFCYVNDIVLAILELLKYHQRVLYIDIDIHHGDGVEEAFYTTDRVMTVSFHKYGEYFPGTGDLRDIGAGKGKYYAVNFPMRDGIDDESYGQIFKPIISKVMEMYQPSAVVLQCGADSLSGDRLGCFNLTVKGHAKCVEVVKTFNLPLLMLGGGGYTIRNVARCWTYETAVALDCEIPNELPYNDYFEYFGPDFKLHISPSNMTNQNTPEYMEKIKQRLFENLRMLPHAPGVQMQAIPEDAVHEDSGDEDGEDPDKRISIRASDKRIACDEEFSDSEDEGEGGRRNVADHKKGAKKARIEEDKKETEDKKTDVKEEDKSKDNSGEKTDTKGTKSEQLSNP

Histone deacetylase 3 = Histone deacetylase 3 (Homo sapiens, UniProt O15379); assay: Inhibition of human HDAC3
Chain of Histone deacetylase 3 (O15379 whole entry): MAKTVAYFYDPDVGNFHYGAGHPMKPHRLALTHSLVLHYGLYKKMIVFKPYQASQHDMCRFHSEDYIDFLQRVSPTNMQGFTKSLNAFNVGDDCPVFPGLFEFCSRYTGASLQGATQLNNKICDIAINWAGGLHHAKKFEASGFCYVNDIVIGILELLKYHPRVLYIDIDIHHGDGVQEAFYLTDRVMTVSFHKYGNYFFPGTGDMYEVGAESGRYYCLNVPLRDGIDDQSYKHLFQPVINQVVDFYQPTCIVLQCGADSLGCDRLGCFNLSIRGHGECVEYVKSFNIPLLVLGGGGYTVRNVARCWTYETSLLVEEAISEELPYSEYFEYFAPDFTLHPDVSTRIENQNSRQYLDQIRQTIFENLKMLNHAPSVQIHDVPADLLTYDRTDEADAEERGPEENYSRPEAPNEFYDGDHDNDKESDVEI

Histone deacetylase 4 = Histone deacetylase 4 (Homo sapiens, UniProt P56524); assay: Inhibition of human HDAC4
Histone deacetylase 5 = Histone deacetylase 5 (Homo sapiens, UniProt Q9UQL6); assay: Inhibition of human HDAC5
[13] = molecular target: Protein deacetylase HDAC6 (Homo sapiens, UniProt Q9UBN7); assay: Inhibition of human HDAC6
Chain of Protein deacetylase HDAC6 (Q9UBN7 whole entry): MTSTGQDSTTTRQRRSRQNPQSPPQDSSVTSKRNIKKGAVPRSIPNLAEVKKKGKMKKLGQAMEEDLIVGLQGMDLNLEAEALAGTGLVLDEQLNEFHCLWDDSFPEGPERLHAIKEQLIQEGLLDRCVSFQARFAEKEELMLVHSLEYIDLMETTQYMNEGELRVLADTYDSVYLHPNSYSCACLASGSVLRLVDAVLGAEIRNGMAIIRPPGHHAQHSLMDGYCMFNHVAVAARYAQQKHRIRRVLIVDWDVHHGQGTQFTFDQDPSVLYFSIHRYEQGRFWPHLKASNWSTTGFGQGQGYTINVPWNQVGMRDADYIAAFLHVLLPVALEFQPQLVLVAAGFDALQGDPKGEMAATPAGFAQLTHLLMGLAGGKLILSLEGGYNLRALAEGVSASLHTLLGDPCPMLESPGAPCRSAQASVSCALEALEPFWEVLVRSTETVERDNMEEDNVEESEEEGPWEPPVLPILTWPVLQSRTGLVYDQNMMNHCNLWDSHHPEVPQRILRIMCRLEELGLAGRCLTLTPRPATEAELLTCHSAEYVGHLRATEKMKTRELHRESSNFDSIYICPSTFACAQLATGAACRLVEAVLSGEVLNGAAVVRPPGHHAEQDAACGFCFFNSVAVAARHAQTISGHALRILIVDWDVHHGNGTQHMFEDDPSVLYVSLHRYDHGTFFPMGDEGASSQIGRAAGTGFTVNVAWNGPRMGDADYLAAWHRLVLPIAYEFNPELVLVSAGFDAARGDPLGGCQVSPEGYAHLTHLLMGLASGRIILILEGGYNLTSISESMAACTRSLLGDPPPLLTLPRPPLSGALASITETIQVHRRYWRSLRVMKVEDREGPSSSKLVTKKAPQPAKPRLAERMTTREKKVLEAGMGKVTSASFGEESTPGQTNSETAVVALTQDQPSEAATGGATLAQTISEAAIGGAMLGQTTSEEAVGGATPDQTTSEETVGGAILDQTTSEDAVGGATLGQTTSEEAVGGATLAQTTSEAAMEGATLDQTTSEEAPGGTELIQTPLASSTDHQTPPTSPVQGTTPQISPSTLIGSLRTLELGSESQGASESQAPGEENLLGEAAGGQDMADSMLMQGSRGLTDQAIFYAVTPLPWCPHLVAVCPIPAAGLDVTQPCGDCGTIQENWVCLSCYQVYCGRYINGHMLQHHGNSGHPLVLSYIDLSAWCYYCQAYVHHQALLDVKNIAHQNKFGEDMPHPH

Histone deacetylase 7 = Histone deacetylase 7 (Homo sapiens, UniProt Q8WUI4); assay: Inhibition of human HDAC7
Histone deacetylase 8 = Histone deacetylase 8 (Homo sapiens, UniProt Q9BY41); assay: Inhibition of human HDAC8
Chain of Histone deacetylase 8 (Q9BY41 whole entry): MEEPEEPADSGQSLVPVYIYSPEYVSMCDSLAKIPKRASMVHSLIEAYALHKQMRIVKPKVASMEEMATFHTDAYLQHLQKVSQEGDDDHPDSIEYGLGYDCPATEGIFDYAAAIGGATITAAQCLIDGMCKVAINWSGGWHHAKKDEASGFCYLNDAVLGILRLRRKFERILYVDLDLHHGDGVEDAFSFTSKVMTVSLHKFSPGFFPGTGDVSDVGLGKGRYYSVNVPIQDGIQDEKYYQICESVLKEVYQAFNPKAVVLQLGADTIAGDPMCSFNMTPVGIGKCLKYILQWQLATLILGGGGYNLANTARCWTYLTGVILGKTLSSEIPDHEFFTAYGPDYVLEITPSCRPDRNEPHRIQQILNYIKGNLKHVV

Histone deacetylase 9 = Histone deacetylase 9 (Homo sapiens, UniProt Q9UKV0); assay: Inhibition of human HDAC9
Chain of Histone deacetylase 9 (Q9UKV0 whole entry): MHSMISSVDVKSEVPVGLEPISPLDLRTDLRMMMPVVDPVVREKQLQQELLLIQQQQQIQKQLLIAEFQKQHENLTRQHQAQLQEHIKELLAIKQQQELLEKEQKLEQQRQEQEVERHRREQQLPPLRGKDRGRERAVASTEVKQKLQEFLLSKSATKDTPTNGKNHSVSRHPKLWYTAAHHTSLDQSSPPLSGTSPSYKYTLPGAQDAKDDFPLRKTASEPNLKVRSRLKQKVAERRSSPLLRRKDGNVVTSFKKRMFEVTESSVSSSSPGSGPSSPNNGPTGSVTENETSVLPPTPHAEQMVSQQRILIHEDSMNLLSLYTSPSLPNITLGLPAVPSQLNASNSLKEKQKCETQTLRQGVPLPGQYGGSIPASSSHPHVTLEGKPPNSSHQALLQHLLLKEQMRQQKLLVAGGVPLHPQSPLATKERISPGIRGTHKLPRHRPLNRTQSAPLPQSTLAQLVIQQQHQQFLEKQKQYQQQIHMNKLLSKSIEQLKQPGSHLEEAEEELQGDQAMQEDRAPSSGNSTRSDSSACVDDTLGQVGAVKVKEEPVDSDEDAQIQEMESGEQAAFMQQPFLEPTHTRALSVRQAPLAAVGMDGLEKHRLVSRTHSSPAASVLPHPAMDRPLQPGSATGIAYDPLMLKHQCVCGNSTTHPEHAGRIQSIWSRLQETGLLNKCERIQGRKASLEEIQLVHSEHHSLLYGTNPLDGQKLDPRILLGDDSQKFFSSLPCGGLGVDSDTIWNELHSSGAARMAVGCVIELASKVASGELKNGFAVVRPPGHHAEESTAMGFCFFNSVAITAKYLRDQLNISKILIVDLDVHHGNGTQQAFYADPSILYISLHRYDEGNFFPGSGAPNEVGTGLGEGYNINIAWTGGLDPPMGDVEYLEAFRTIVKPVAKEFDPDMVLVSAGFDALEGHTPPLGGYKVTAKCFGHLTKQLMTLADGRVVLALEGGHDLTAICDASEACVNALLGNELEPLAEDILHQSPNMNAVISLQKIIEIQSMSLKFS

[14] = molecular target: Polyamine deacetylase HDAC10 (Homo sapiens, UniProt Q969S8); assay: Inhibition of human HDAC10
Chain of Polyamine deacetylase HDAC10 (Q969S8 whole entry): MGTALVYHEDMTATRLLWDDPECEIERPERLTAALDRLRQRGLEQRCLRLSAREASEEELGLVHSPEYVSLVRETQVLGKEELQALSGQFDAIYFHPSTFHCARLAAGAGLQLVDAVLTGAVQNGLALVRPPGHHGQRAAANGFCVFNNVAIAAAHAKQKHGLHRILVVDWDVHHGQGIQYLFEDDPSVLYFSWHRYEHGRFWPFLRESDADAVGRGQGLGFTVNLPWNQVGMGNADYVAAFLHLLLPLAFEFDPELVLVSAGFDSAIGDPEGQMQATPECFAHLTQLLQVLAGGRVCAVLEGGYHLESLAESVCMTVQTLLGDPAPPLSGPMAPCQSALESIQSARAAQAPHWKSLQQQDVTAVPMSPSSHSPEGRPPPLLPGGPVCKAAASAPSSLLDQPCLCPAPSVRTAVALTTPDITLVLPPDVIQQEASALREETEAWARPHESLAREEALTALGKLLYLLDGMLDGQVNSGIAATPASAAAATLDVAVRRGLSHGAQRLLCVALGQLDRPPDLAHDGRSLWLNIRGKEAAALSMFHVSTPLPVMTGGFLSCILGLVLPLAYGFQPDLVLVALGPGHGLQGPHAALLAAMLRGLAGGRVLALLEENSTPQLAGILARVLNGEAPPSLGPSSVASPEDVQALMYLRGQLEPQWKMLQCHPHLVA

Histone deacetylase 11 = Histone deacetylase 11 (Homo sapiens, UniProt Q96DB2); assay: Inhibition of human HDAC11
Chain of Histone deacetylase 11 (Q96DB2 whole entry): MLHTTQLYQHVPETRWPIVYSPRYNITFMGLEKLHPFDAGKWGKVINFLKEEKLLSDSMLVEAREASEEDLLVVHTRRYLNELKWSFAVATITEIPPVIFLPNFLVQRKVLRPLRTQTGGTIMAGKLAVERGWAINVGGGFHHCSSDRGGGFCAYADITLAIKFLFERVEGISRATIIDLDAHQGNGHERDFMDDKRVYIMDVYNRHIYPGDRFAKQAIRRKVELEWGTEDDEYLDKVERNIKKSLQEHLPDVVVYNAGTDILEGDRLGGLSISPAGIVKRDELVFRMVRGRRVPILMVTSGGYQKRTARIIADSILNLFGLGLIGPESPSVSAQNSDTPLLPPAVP

[15] = Protein binding in mouse plasma; type: ADME, cell-free; settings: read-out: PPB (converted)
[16] = Protein binding in rat plasma; type: ADME, cell-free; settings: read-out: PPB (converted)
[17] = Protein binding in human plasma; type: ADME, cell-free; settings: read-out: PPB (converted)
Escherichia coli [18] = assay: Antibacterial activity against efflux pump deficient Escherichia coli after 18 to 24 hrs; type: functional
Procedure, shortened: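 MIC per CLSI guidelines. Strains grown in cation-adjusted Mueller Hinton broth. Compounds dissolved in DMSO and serially diluted in DMSO (carbapenems in water) before addition to microtiter plates. Incubation at 37 °C for 18−24 h. MIC is the lowest concentration preventing visible growth.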

Pseudomonas aeruginosa [19] = assay: Antibacterial activity against Pseudomonas aeruginosa ATCC 27853 in CD1 mouse thigh infection model assessed as reduction in bacterial burden in thigh at 160 to 320 mg/kg, iv administered at 2 hrs post infection measured after 24 hrs
Pseudomonas aeruginosa [20] = assay: Antibacterial activity against Pseudomonas aeruginosa clinical isolate infected in iv dosed BalbC mouse neutropenic model assessed as concentration required to show bacterial stasis in lung administered as bid at 2 and 8 hrs post infection measured after 24 hrs
Pseudomonas aeruginosa [21] = assay: Antibacterial activity against Pseudomonas aeruginosa clinical isolate infected in iv dosed BalbC mouse neutropenic model assessed as concentration required to show reduction in bacterial burden in lung of 2 log below stasis administered as bid at 2 and 8 hrs post infection measured after 24 hrs

## C[C@@H](N)[C@H](NC(=O)c1ccc(OC(C)(C)C)cc1)C(=O)NO
[1]
  IC50: 0.268 µM
Pseudomonas aeruginosa [2]
  MIC: 32 µg/mL (≈ 103 µM)
Pseudomonas aeruginosa [3]
  MIC: 1 µg/mL (≈ 3.23 µM)
Pseudomonas aeruginosa [4]
  MIC: 4 µg/mL (≈ 12.9 µM)

## C[C@@H](N)[C@H](NC(=O)[C@H]1CC[C@H](C(C)(C)C)CC1)C(=O)NO
[1]
  IC50: 0.117 µM
Pseudomonas aeruginosa [2]
  MIC: 128 µg/mL (≈ 428 µM)
Pseudomonas aeruginosa [3]
  MIC: 16 µg/mL (≈ 53.4 µM)
Pseudomonas aeruginosa [4]
  MIC: 32 µg/mL (≈ 107 µM)

## CC(C)(O/N=C(\C(=O)N[C@@H]1C(=O)N2C(C(=O)[O-])=C(C[n+]3ccccc3)CS[C@H]12)c1csc(N)n1)C(=O)O [CEFTAZIDIME]
Pseudomonas aeruginosa [5]
  MIC50: 4 µg/mL (≈ 7.32 µM)
  MIC90: > 128 µg/mL

## CC#CCOc1ccc(C(=O)N[C@H](C(=O)NO)C(C)(C)N)cc1
Pseudomonas aeruginosa [2]
  MIC: 0.5 µg/mL (≈ 1.57 µM)
Pseudomonas aeruginosa [3]
  MIC: 0.06 µg/mL (≈ 0.188 µM)
Pseudomonas aeruginosa [4]
  MIC: 0.25 µg/mL (≈ 0.783 µM)
Pseudomonas aeruginosa [6]
  MIC: 1 µg/mL (≈ 3.13 µM)
Pseudomonas aeruginosa [7]
  MIC: 2 µg/mL (≈ 6.26 µM)
Acinetobacter baumannii
  MIC: > 128 µg/mL
Alcaligenes
  MIC: 16 µg/mL (≈ 50.1 µM)
Burkholderia cepacia
  MIC: 32 µg/mL (≈ 100 µM)
[8]
  MIC: 32 µg/mL (≈ 100 µM)
Klebsiella aerogenes
  MIC: > 128 µg/mL
Escherichia coli [9]
  MIC: 64 µg/mL (≈ 200 µM)
Klebsiella pneumoniae
  MIC: 16 µg/mL (≈ 50.1 µM)
Klebsiella oxytoca
  MIC: 16 µg/mL (≈ 50.1 µM)
Proteus mirabilis
  MIC: 64 µg/mL (≈ 200 µM)
[10]
  solubility: > 327 µg/mL
[11]
  CC50 at 72 h: > 295 µM
[12]
  CC50 at 72 h: > 295 µM
Histone deacetylase 1
  IC50: > 30 µM
Histone deacetylase 2
  IC50: > 30 µM
Histone deacetylase 3
  IC50: > 30 µM
Histone deacetylase 4
  IC50: > 30 µM
Histone deacetylase 5
  IC50: > 30 µM
[13]
  IC50: > 30 µM
Histone deacetylase 7
  IC50: > 30 µM
Histone deacetylase 8
  IC50: > 30 µM
Histone deacetylase 9
  IC50: > 30 µM
[14]
  IC50: > 30 µM
Histone deacetylase 11
  IC50: > 30 µM
[15]
  fraction unbound: 0.772
[16]
  fraction unbound: 0.779
[17]
  fraction unbound: 0.193
Pseudomonas aeruginosa [5]
  MIC50: 1 µg/mL (≈ 3.13 µM)
  MIC90: 2 µg/mL (≈ 6.26 µM)
Escherichia coli [18]
  MIC: 1 to 2 µg/mL (≈ 3.13 to 6.26 µM)
Pseudomonas aeruginosa [19]
  Activity: Active
Pseudomonas aeruginosa [20]
  Activity: 7.1 mg/kg/day
Pseudomonas aeruginosa [21]
  Activity: 20 mg/kg/day

## CC#CCOc1ccc(C(=O)N[C@@H](C(=O)NO)C(C)(C)N)cc1
Pseudomonas aeruginosa [2]
  MIC: 16 µg/mL (≈ 50.1 µM)
Pseudomonas aeruginosa [3]
  MIC: 2 µg/mL (≈ 6.26 µM)
Pseudomonas aeruginosa [4]
  MIC: 4 µg/mL (≈ 12.5 µM)

## C[C@@H](O)[C@H]1C(=O)N2C(C(=O)O)=C(S[C@@H]3CN[C@H](CNS(N)(=O)=O)C3)[C@H](C)[C@H]12 [DORIPENEM]
Pseudomonas aeruginosa [5]
  MIC50: 1 µg/mL (≈ 2.38 µM)
  MIC90: 32 µg/mL (≈ 76.1 µM)

## CC#CCOc1ccc(C(=O)N[C@H](C(=O)NO)[C@H](C)N)cc1
[1]
  IC50: 0.0164 µM
Pseudomonas aeruginosa [2]
  MIC: 1 µg/mL (≈ 3.28 µM)
Pseudomonas aeruginosa [3]
  MIC: 0.5 µg/mL (≈ 1.64 µM)
Pseudomonas aeruginosa [4]
  MIC: 1 µg/mL (≈ 3.28 µM)

Source: ChEMBL document CHEMBL4028845, “Design, Synthesis, and Properties of a Potent Inhibitor of Pseudomonas aeruginosa Deacetylase LpxC” (J Med Chem, 2017)
